The record followed here is paper PMC8992017 (Journal of medicinal chemistry, 2019).

Entries after “also recorded” stand apart in the source; their conditions may differ.

The subject of assay [1] is ISRE. In words: ISRE activity in ISRE-bla THP-1 reporter cells. The class given is cell-based. The conditions noted are these: compound 5 μM + IFN-α, compared with compound 1. The method, boiled down:
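ISRE-bla THP-1 cells at 5×10^4/well in RPMI with 10% dialyzed FBS, 0.1 mM non-essential amino acids, 1 mM pyruvate and pen/strep. Test compound (1 mM DMSO stock) was diluted in IFN-α medium, giving final 5 μM compound ([…]) and final 100 U/mL IFN-α. Incubation 16 h, then CCF4-AM FRET substrate 3 h at RT in the dark. Excitation 405 nm; background-subtracted 465/535 nm emission ratio. Two-point normalized: reference sulfonamide + IFN-α = 200%, IFN-α alone = 100%; mean ± SEM.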

Assay [2] deals with NF-κB. In words: NF-κB activation in THP1-Blue NF-κB reporter cells. Type of assay: cell-based. The conditions noted are these: compound 5 μM + LPS, compared with compound 1. In outline:
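THP1-Blue NF-κB cells at 10^5/well in RPMI with 10% FBS, pen/strep and Normocin. Test compound (1 mM DMSO stock) was diluted into LPS medium, giving final 5 μM compound ([…]), with LPS co-added. After 20 h, supernatant SEAP was measured colorimetrically with QuantiBlue at 630 nm. Two-point normalized: reference sulfonamide + LPS = 200%, LPS alone = 100%; mean ± SEM.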

For “3-Bromo-N-(4-chloro-2,5-dimethoxyphenyl)-4-ethoxybenzenesulfonamide [Compound 25]”, the “ISRE activity (in words)” value in assay [1] was “inactive”. Moreover, in assay [2], the “NF-κB activity (in words)” value is “inactive”.
As for `CCOc1ccc(S(=O)(=O)Nc2ccc(Cl)c(OC)c2)cc1` [Compound 4, N-(4-chloro-3-methoxyphenyl)-4-ethoxybenzenesulfonamide], the “ISRE activity (in words)” value in assay [1] is reported as “complete loss of activity”. Also, the “NF-κB activity (in words)” value in assay [2] is “complete loss of activity”.
As to `CCOc1ccc(S(=O)(=O)Nc2ccc(Cl)cc2OC)cc1` [Compound 5, N-(4-chloro-2-methoxyphenyl)-4-ethoxybenzenesulfonamide], the “ISRE activity (in words)” value in assay [1] was “complete loss of activity”. For the same compound, the “NF-κB activity (in words)” value in assay [2] was “complete loss of activity”.
Consider `CCOc1ccc(S(=O)(=O)Nc2cc(OC)ccc2OC)cc1` [Compound 6, N-(2,5-dimethoxyphenyl)-4-ethoxybenzenesulfonamide], for which the “ISRE activity (in words)” value in assay [1] is “retained activity”. Further, the “NF-κB activity (in words)” value in assay [2] is reported as “retained activity”.
Consider `CCOc1ccc(S(=O)(=O)Nc2cc(OC)c(Br)cc2OC)cc1` [Compound 7, N-(4-bromo-2,5-dimethoxyphenyl)-4-ethoxybenzenesulfonamide], for which, in assay [1], the “ISRE activity (in words)” value is listed as “retained activity; also recorded: slightly skewed ISRE activity”. Further, the “NF-κB activity (in words)” value in assay [2] is given as “retained activity”.
Regarding `CCOc1ccc(S(=O)(=O)Nc2cc(OC)c(Cl)c(OC)c2)cc1` [Compound 8, N-(4-chloro-3,5-dimethoxyphenyl)-4-ethoxybenzenesulfonamide], the “ISRE activity (in words)” value in assay [1] is reported as “complete loss of activity; also recorded: slightly skewed ISRE activity”. In assay [2], the “NF-κB activity (in words)” value is “complete loss of activity”.
On to `CCOc1ccc(S(=O)(=O)Nc2cc(OC)c([N+](=O)[O-])cc2OC)cc1` [Compound 9, N-(2,5-dimethoxy-4-nitrophenyl)-4-ethoxybenzenesulfonamide], for which the “ISRE activity (in words)” value in assay [1] is “inactive”.
As to `CCOc1ccc(S(=O)(=O)Nc2cc(OC)c(N)cc2OC)cc1` [Compound 10, N-(4-amino-2,5-dimethoxyphenyl)-4-ethoxybenzenesulfonamide], the “ISRE activity (in words)” value in assay [1] is “inactive”.
As for `COc1cc(NS(=O)(=O)c2ccc(O)cc2)c(OC)cc1Cl` [Compound 11, N-(4-chloro-2,5-dimethoxyphenyl)-4-hydroxybenzenesulfonamide], the “ISRE activity (in words)” value in assay [1] was “not tolerated”. In addition, in assay [2], the “NF-κB activity (in words)” value is recorded as “not tolerated”.
Take `COc1ccc(S(=O)(=O)Nc2cc(OC)c(Cl)cc2OC)cc1` [Compound 12, N-(4-chloro-2,5-dimethoxyphenyl)-4-methoxybenzenesulfonamide]: the “ISRE activity (in words)” value in assay [1] is “tolerated”. In assay [2], the “NF-κB activity (in words)” value is given as “tolerated”.
Consider `CCCOc1ccc(S(=O)(=O)Nc2cc(OC)c(Cl)cc2OC)cc1` [Compound 13, N-(4-chloro-2,5-dimethoxyphenyl)-4-propoxybenzenesulfonamide], for which, in assay [1], the “ISRE activity (in words)” value is recorded as “weakly active”. Moreover, the “NF-κB activity (in words)” value in assay [2] is on record as “weakly active”.
Turning to `CCCCOc1ccc(S(=O)(=O)Nc2cc(OC)c(Cl)cc2OC)cc1` [Compound 14, 4-Butoxy-N-(4-chloro-2,5-dimethoxyphenyl)benzenesulfonamide], in assay [1], the “ISRE activity (in words)” value was “gradual loss of activity”. For the same compound, in assay [2], the “NF-κB activity (in words)” value is given as “gradual loss of activity”.
Consider `C#CCOc1ccc(S(=O)(=O)Nc2cc(OC)c(Cl)cc2OC)cc1` [Compound 15, N-(4-chloro-2,5-dimethoxyphenyl)-4-(prop-2-yn-1-yloxy)benzenesulfonamide], for which the “ISRE activity (in words)” value in assay [1] is “inactive”. Besides, the “NF-κB activity (in words)” value in assay [2] was “inactive”.
With `CCCc1ccc(S(=O)(=O)Nc2cc(OC)c(Cl)cc2OC)cc1` [Compound 16, N-(4-chloro-2,5-dimethoxyphenyl)-4-propylbenzenesulfonamide], in assay [1], the “ISRE activity (in words)” value is “loss of activity”. Further, the “NF-κB activity (in words)” value in assay [2] is “loss of activity”.
Consider `COc1cc(NS(=O)(=O)c2ccc([N+](=O)[O-])cc2)c(OC)cc1Cl` [Compound 17, N-(4-chloro-2,5-dimethoxyphenyl)-4-nitrobenzenesulfonamide], for which the “ISRE activity (in words)” value in assay [1] was “either weakly active or completely inactive”. The “NF-κB activity (in words)” value in assay [2] is “either weakly active or completely inactive”.
For `COc1cc(NS(=O)(=O)c2ccc(N)cc2)c(OC)cc1Cl` [Compound 18, 4-Amino-N-(4-chloro-2,5-dimethoxyphenyl)benzenesulfonamide], the “ISRE activity (in words)” value in assay [1] was “either weakly active or completely inactive”. For the same compound, the “NF-κB activity (in words)” value in assay [2] is “either weakly active or completely inactive”.
With `COc1cc(NS(=O)(=O)c2ccc(C#N)cc2)c(OC)cc1Cl` [Compound 19, N-(4-chloro-2,5-dimethoxyphenyl)-4-cyanobenzenesulfonamide], the “ISRE activity (in words)” value in assay [1] was “either weakly active or completely inactive”. Also, the “NF-κB activity (in words)” value in assay [2] is “either weakly active or completely inactive”.
In the case of `COc1cc(NS(=O)(=O)c2ccc(CNC(=O)OC(C)(C)C)cc2)c(OC)cc1Cl` [Compound 20, tert-butyl (4-(N-(4-chloro-2,5-dimethoxyphenyl)sulfamoyl)benzyl)carbamate], the “ISRE activity (in words)” value in assay [1] is “either weakly active or completely inactive”. In addition, the “NF-κB activity (in words)” value in assay [2] is “either weakly active or completely inactive”.
With `COc1cc(NS(=O)(=O)c2ccc(CN)cc2)c(OC)cc1Cl` [Compound 21, 4-(aminomethyl)-N-(4-chloro-2,5-dimethoxyphenyl)benzenesulfonamide], the “ISRE activity (in words)” value in assay [1] is “either weakly active or completely inactive”. In assay [2], the “NF-κB activity (in words)” value is “either weakly active or completely inactive”.
In the case of `COc1cc(NS(=O)(=O)c2ccc(Oc3ccccc3)cc2)c(OC)cc1Cl` [Compound 22, N-(4-chloro-2,5-dimethoxyphenyl)-4-phenoxybenzenesulfonamide], in assay [1], the “ISRE activity (in words)” value was “inactive”.
Regarding `COc1cccc(S(=O)(=O)Nc2cc(OC)c(Cl)cc2OC)c1` [Compound 23, N-(4-chloro-2,5-dimethoxyphenyl)-3-methoxybenzenesulfonamide], the “ISRE activity (in words)” value in assay [1] was “none of these molecules was active”. In assay [2], the “NF-κB activity (in words)” value is reported as “none of these molecules was active”.
As for `COc1cc(NS(=O)(=O)c2ccccc2OC)c(OC)cc1Cl` [Compound 24, N-(4-chloro-2,5-dimethoxyphenyl)-2-methoxybenzenesulfonamide], in assay [1], the “ISRE activity (in words)” value is “none of these molecules was active”. For the same compound, in assay [2], the “NF-κB activity (in words)” value is recorded as “none of these molecules was active”.
As for `COC(=O)c1ccc(S(=O)(=O)Nc2cc(OC)c(Cl)cc2OC)cc1` [Compound 26, Methyl 4-(N-(4-chloro-2,5-dimethoxyphenyl)sulfamoyl)benzoate], the “ISRE activity (in words)” value in assay [1] is listed as “active”.
In the case of `COc1cc(NS(=O)(=O)c2ccc(C(N)=O)cc2)c(OC)cc1Cl` [Compound 27, 4-(N-(4-chloro-2,5-dimethoxyphenyl)sulfamoyl)benzamide], the “ISRE activity (in words)” value in assay [1] is recorded as “lost activity”. Further, the “NF-κB activity (in words)” value in assay [2] is given as “lost activity”.
Consider `COc1cc(NS(=O)(=O)c2ccc(C(=O)O)cc2)c(OC)cc1Cl` [Compound 28, 4-(N-(4-chloro-2,5-dimethoxyphenyl)sulfamoyl)benzoic acid], for which, in assay [1], the “ISRE activity (in words)” value is “lost activity”. Besides, the “NF-κB activity (in words)” value in assay [2] was “lost activity”.
Take `CCOC(=O)c1ccc(S(=O)(=O)Nc2cc(OC)c(Cl)cc2OC)cc1` [Compound 29, Ethyl 4-(N-(4-chloro-2,5-dimethoxyphenyl)sulfamoyl)benzoate]: the “ISRE activity (in words)” value in assay [1] is listed as “retained partial activity”. For the same compound, the “NF-κB activity (in words)” value in assay [2] is on record as “retained partial activity”.
Consider `CNC(=O)c1ccc(S(=O)(=O)Nc2cc(OC)c(Cl)cc2OC)cc1` [Compound 30, 4-(N-(4-chloro-2,5-dimethoxyphenyl)sulfamoyl)-N-methylbenzamide], for which the “ISRE activity (in words)” value in assay [1] was “completely inactive”. In addition, in assay [2], the “NF-κB activity (in words)” value was “completely inactive”.
Take `CCOc1ccc(NS(=O)(=O)c2cc(OC)c(Cl)cc2OC)cc1` [Compound 31, 4-Chloro-N-(4-ethoxyphenyl)-2,5-dimethoxybenzenesulfonamide]: the “ISRE activity (in words)” value in assay [1] is given as “inactivity”. In assay [2], the “NF-κB activity (in words)” value is on record as “inactivity”.
In the case of `CCOc1ccc(S(=O)(=O)N(c2cc(OC)c(Cl)cc2OC)C(C)C)cc1` [Compound 40, N-(4-chloro-2,5-dimethoxyphenyl)-4-ethoxy-N-isopropylbenzenesulfonamide], the “ISRE activity (in words)” value in assay [1] is “retaining ISRE activity”. Also, the “NF-κB activity (in words)” value in assay [2] is given as “eliminated the NF-κB activity”.
As to `CCOc1ccc(S(=O)(=O)N(CC(C)C)c2cc(OC)c(Cl)cc2OC)cc1` [Compound 41, N-(4-chloro-2,5-dimethoxyphenyl)-4-ethoxy-N-isobutylbenzenesulfonamide], in assay [1], the “ISRE activity (in words)” value was “regained the activity”. In assay [2], the “NF-κB activity (in words)” value was “regained the activity”.
Take `COc1cc(NS(=O)(=O)c2ccc(OC)c(N=[N+]=[N-])c2)c(OC)cc1Cl` [Compound 61, 3-Azido-N-(4-chloro-2,5-dimethoxyphenyl)-4-methoxybenzenesulfonamide]: the “ISRE activity (in words)” value in assay [1] is “inactive”.
